# Results: ChEMBL document CHEMBL5724801, “EUbOPEN Chemogenomics Library - Multiplex” (2024)
# Values joined by “and” are separate entries in the source; they are usually repeats but may differ in a detail not shown here. Identical values can stand only once.
# Key:
# HEK-293T = experiment: Multiplex assay against HEK293T; assay type: toxicity, cell-based; conditions: human
# Summary of the method: (§1)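 Cells were classed with CellPathfinder machine-learning gating, first as Hoechst high-intensity objects or normal cells, then (normal cells) as healthy, pyknosed or fragmented nuclei, and finally (pyknosed cells) as mitotic or apoptotic. Staining of live cells at seeding used Hoechst33342, BioTracker Green Microtubule Cytoskeleton Dye, MitoTracker Red and Annexin V Alexa Fluor 680, with imaging on a CQ1 microscope at 37°C and 5% CO2 after compound addition. Tubulin, mitochondrial-mass and membrane-permeability phenotypes are per cents of healthy-nucleus cells.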
# Fibroblast = experiment: Multiplex assay against human fibroblast; assay type: toxicity, cell-based; summary of the method: as §1
# [1] = 24 h, 10 µM, compound concentration 10 uM
# [2] = 48 h, 1 µM, compound concentration 1 uM
# [3] = 48 h, 10 µM, compound concentration 10 uM
# [4] = 12 h, 1 µM, compound concentration 1 uM
# [5] = 12 h, 10 µM, compound concentration 10 uM
# [6] = 24 h, 1 µM, compound concentration 1 uM
structure (smiles),measurement,setting,value
Cc1nc2ccc(Oc3ccc(F)cc3)cc2c(=O)n1C[C@H]1CCCN(C(C)C)C1.Cl,Population Fragmented Nuclei (%),HEK-293T; [1],10% and 11%
same,Population Healthy Nuclei (%),HEK-293T; [1],73% and 75%
same,Population Hoechst High Intensity Objects (%),HEK-293T; [1],12% and 23%
same,Population Membrane Permeable-Phenotype (%),HEK-293T; [1],3% and 0%
same,Population Mitochondria Different-Phenotype (%),HEK-293T; [1],67% and 88%
same,Population Mitotic Cells (%),HEK-293T; [1],50% and 31%
same,Population Normal (%),HEK-293T; [1],87% and 76%
same,Population Pyknosed Nuclei (%),HEK-293T; [1],15% and 12%
same,Population Tubulin-Different-Phenotype (%),HEK-293T; [1],70% and 68%
same,Total Cell Count,HEK-293T; [1],525 and 334
same,Population Apoptotic (%),HEK-293T; [2],27% and 60%
same,Population Fragmented Nuclei (%),HEK-293T; [2],19% and 13%
same,Population Healthy Nuclei (%),HEK-293T; [2],75% and 80%
same,Population Hoechst High Intensity Objects (%),HEK-293T; [2],1% and 7%
same,Population Membrane Permeable-Phenotype (%),HEK-293T; [2],1% and 0%
same,Population Mitochondria Different-Phenotype (%),HEK-293T; [2],22% and 36%
same,Population Mitotic Cells (%),HEK-293T; [2],72% and 39%
same,Population Normal (%),HEK-293T; [2],98% and 92%
same,Population Pyknosed Nuclei (%),HEK-293T; [2],5% and 6%
same,Population Tubulin-Different-Phenotype (%),HEK-293T; [2],14%
same,Total Cell Count,HEK-293T; [2],901 and 380
same,Population Apoptotic (%),HEK-293T; [3],47% and 67%
same,Population Fragmented Nuclei (%),HEK-293T; [3],15% and 17%
same,Population Healthy Nuclei (%),HEK-293T; [3],74% and 72%
same,Population Hoechst High Intensity Objects (%),HEK-293T; [3],11% and 22%
same,Population Membrane Permeable-Phenotype (%),HEK-293T; [3],2% and 0%
same,Population Mitochondria Different-Phenotype (%),HEK-293T; [3],60% and 69%
same,Population Mitotic Cells (%),HEK-293T; [3],52% and 32%
same,Population Normal (%),HEK-293T; [3],88% and 78%
same,Population Pyknosed Nuclei (%),HEK-293T; [3],9%
same,Population Tubulin-Different-Phenotype (%),HEK-293T; [3],62% and 58%
same,Total Cell Count,HEK-293T; [3],754 and 459
same,Population Apoptotic (%),Fibroblast; [4],34% and 44%
same,Population Fragmented Nuclei (%),Fibroblast; [4],19% and 24%
same,Population Healthy Nuclei (%),Fibroblast; [4],67% and 47%
same,Population Hoechst High Intensity Objects (%),Fibroblast; [4],5% and 9%
same,Population Mitochondria Different-Phenotype (%),Fibroblast; [4],4% and 8%
same,Population Mitotic Cells (%),Fibroblast; [4],65% and 55%
same,Population Normal (%),Fibroblast; [4],94% and 90%
same,Population Pyknosed Nuclei (%),Fibroblast; [4],13% and 29%
same,Population Tubulin-Different-Phenotype (%),Fibroblast; [4],31% and 70%
same,Total Cell Count,Fibroblast; [4],184 and 111
same,Population Apoptotic (%),Fibroblast; [5],53% and 61%
same,Population Fragmented Nuclei (%),Fibroblast; [5],19% and 36%
same,Population Healthy Nuclei (%),Fibroblast; [5],61% and 44%
same,Population Hoechst High Intensity Objects (%),Fibroblast; [5],4% and 3%
same,Population Membrane Permeable-Phenotype (%),Fibroblast; [5],1% and 5%
same,Population Mitochondria Different-Phenotype (%),Fibroblast; [5],22% and 25%
same,Population Mitotic Cells (%),Fibroblast; [5],46% and 38%
same,Population Normal (%),Fibroblast; [5],95% and 96%
same,Population Pyknosed Nuclei (%),Fibroblast; [5],19%
same,Population Tubulin-Different-Phenotype (%),Fibroblast; [5],88% and 80%
same,Total Cell Count,Fibroblast; [5],241 and 205
same,Population Apoptotic (%),Fibroblast; [6],66% and 38%
same,Population Fragmented Nuclei (%),Fibroblast; [6],17% and 29%
same,Population Healthy Nuclei (%),Fibroblast; [6],68% and 50%
same,Population Hoechst High Intensity Objects (%),Fibroblast; [6],3% and 7%
same,Population Mitochondria Different-Phenotype (%),Fibroblast; [6],6% and 17%
same,Population Mitotic Cells (%),Fibroblast; [6],33% and 61%
same,Population Normal (%),Fibroblast; [6],96% and 92%
same,Population Pyknosed Nuclei (%),Fibroblast; [6],13% and 20%
same,Population Tubulin-Different-Phenotype (%),Fibroblast; [6],30% and 73%
same,Total Cell Count,Fibroblast; [6],186 and 112
same,Population Apoptotic (%),Fibroblast; [1],67% and 54%
same,Population Fragmented Nuclei (%),Fibroblast; [1],27% and 30%
same,Population Healthy Nuclei (%),Fibroblast; [1],58% and 52%
same,Population Hoechst High Intensity Objects (%),Fibroblast; [1],3% and 6%
same,Population Membrane Permeable-Phenotype (%),Fibroblast; [1],0% and 1%
same,Population Mitochondria Different-Phenotype (%),Fibroblast; [1],27% and 29%
same,Population Mitotic Cells (%),Fibroblast; [1],32% and 45%
same,Population Normal (%),Fibroblast; [1],96% and 93%
same,Population Pyknosed Nuclei (%),Fibroblast; [1],13% and 17%
same,Population Tubulin-Different-Phenotype (%),Fibroblast; [1],84% and 87%
same,Total Cell Count,Fibroblast; [1],290 and 187
same,Population Apoptotic (%),Fibroblast; [2],66% and 42%
same,Population Fragmented Nuclei (%),Fibroblast; [2],25% and 36%
same,Population Healthy Nuclei (%),Fibroblast; [2],66% and 44%
same,Population Hoechst High Intensity Objects (%),Fibroblast; [2],3% and 5%
same,Population Membrane Permeable-Phenotype (%),Fibroblast; [2],0% and 6%
same,Population Mitotic Cells (%),Fibroblast; [2],33% and 57%
same,Population Normal (%),Fibroblast; [2],96% and 94%
same,Population Pyknosed Nuclei (%),Fibroblast; [2],8% and 19%
same,Population Tubulin-Different-Phenotype (%),Fibroblast; [2],33% and 68%
same,Total Cell Count,Fibroblast; [2],184 and 105
same,Population Apoptotic (%),Fibroblast; [3],66% and 68%
same,Population Fragmented Nuclei (%),Fibroblast; [3],23% and 33%
same,Population Healthy Nuclei (%),Fibroblast; [3],65% and 53%
same,Population Hoechst High Intensity Objects (%),Fibroblast; [3],9% and 3%
same,Population Membrane Permeable-Phenotype (%),Fibroblast; [3],0% and 2%
same,Population Mitochondria Different-Phenotype (%),Fibroblast; [3],20% and 19%
same,Population Mitotic Cells (%),Fibroblast; [3],33% and 32%
same,Population Normal (%),Fibroblast; [3],90% and 96%
same,Population Pyknosed Nuclei (%),Fibroblast; [3],10% and 12%
same,Population Tubulin-Different-Phenotype (%),Fibroblast; [3],85%
same,Total Cell Count,Fibroblast; [3],290 and 201
